TRPC4 potent – allosteric potentiators of mouse TRPC4 channel. Q9QUQ5. HEK293 TRPC4beta/mu-opioid, DAMGO EC20, Fluo-4 Ca2+ flux; stronger effect = higher value. B-score at 10 µM. actives 0.42% (n = 310,000);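 active = B-score of calcium response area above 5 SD of library B-scores, with initial fluorescence ratio within 5 SD of library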;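 also: B-score of integrated fluorescence ratio over time as area under calcium response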
TRPC6 act – activates the mouse TRPC6 cation channel. actives 0.13% (n = 310,000). B-score at 10 µM. HEK293-TRPC6 membrane potential dye fluorescence; stronger effect = higher value;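 active = B-score of the integrated fluorescence ratio above library mean plus 3 SD, and starting fluorescence ratio within library mean plus 5 SD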;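 also: higher score means more depolarization so channel activation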
TRPC6 inh – blocks the mouse TRPC6 cation channel; actives 1.1% (n = 310,000); HEK293-TRPC6, membrane potential dye, ACh-evoked depolarization; stronger effect = lower value; Q61143; B-score at 10 µM;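 active = B-score under library mean minus 3 SD, initial fluorescence not abnormally high, positive integrated signal ratio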;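 also: B-score derived from integrated fluorescence ratio over the kinetic read; more negative B-score means stronger inhibition of depolarization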
Kir21 block – blocks the mouse Kir2.1 inward-rectifier potassium channel; P35561; HEK293-Kir2.1, FluxOR thallium flux fluorescence; stronger effect = lower value; B-score at 10 µM; actives 0.85% (n = 310,000); AID 1672;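 active = fluorescence ratio B-score at or below minus 3 SD of library scores, with starting-brightness B-score within 2 SD, cut at about -4.2 in these data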;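 also: channel flux triggered by added potassium and thallium sulfate stimulus; B-score of peak minus minimum fluorescence over baseline after thallium stimulus; more negative B-score means stronger Kir2.1 block with less thallium influx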
TRPC4 act – opens the mouse TRPC4 cation channel; Q9QUQ5; HEK293 TRPC4beta/mu-opioid, Fluo4 calcium fluorescence; stronger effect = higher value; B-score at 10 µM; actives 0.49% (n = 310,000);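 active = B-score above 5 SD of library B-scores, and initial fluorescence ratio not above library mean plus 5 SD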;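 also: positive B-score marks a calcium rise read as TRPC4 activation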
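Assay system: HEK293 cells stably co-expressing mouse TRPC4beta and mu-opioid receptor / Timing: Fluo4 dye loading 45 min at room temperature, 110 s recording / Signal: Fluo4 calcium-sensitive dye fluorescence, kinetic, 1 Hz baseline / Read-out: integrated baseline-normalised fluorescence ratio, converted to per-well B score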
TRPC4 block – inhibitors of mouse TRPC4 channel; Q9QUQ5; HEK293 TRPC4beta/mu-opioid, DAMGO-evoked Fluo4 calcium flux; stronger effect = lower value; actives 0.39% (n = 300,000); B-score at 10 µM;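 active = B-score over 3 SD under the library average, no early fluorescence shift, positive overall ratio signal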
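Test system – stable TRPC4beta/mu-opioid receptor HEK293 cells · Probe or stimulus – DAMGO, a submaximal dose followed by a maximal one · Dosing – one concentration per compound · Signal – Fluo4 calcium fluorescence by kinetic imaging, 5 s 1 Hz baseline · Evaluation – per-well B score of integrated baseline-normalized Fluo4 ratio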
TRPC4 spec 2 – second selectivity test of TRPC6 inhibitors: effect on mouse TRPC4; shares compounds with TRPC6 inh; HEK293 TRPC4/MOR, membrane potential dye fluorescence; channel activated by saturating DAMGO dose; inhibition, % at 10 µM; actives 42% (n = 920); AID 2776;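 active = compounds whose fluorescence signal differed from control wells by over 3 SD, either direction, in both duplicate plates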
TRPC4 spec – selectivity of TRPC6 inhibitors: effect on mouse TRPC4; activity change, negative = inhibition, % at 10 µM; HEK293 TRPC4/mu-opioid, membrane potential fluorescence; shares compounds with TRPC6 inh; actives 61% (n = 920);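 active = rise or fall in signal beyond 3 SD of buffer-only wells in both replicate plates, either sign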;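 also: integrated kinetic ratio of fluorescence range over baseline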
HEK293 MPD ctr 2-1 – second check of TRPC6 inhibitor effects in parental HEK293 cells; parental HEK293 membrane potential dye fluorescence; maximal acetylcholine challenge after compound addition; signal change vs control, % at 10 µM; actives 31% (n = 920); shares compounds with TRPC6 inh;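 active = membrane potential signal moving either way by over 3 SD of the maximum-effect control, in both duplicate plates, meaning non-specific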
HEK293 MPD ctr-1 – parental HEK293 nonspecific activity of TRPC6 inhibitors; parental HEK293 membrane potential dye fluorescence; membrane potential signal change, % at 10 µM; actives 60% (n = 920); AID 2780; shares compounds with TRPC6 inh;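 active = membrane potential signal shifting up or down by more than 3 SD of buffer-only wells, on both duplicate plates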
HEK293 MPD ctr-2 – parental HEK293 nonspecific activity of TRPC6 modulators | shares compounds with TRPC6 inh | membrane potential dye fluorescence | membrane potential signal change, % at 10 µM | actives 51% (n = 2,400) | AID 488924;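 active = membrane potential signal moves up or down beyond 5 SD from buffer-only wells, on both duplicate plates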
HEK293 MPD ctr 2-2 – second counter-screen for TRPC6 modulators: effect in parental HEK293 cells | membrane potential dye fluorescence; after compound, maximal acetylcholine stimulation | shares compounds with TRPC6 inh | AID 488926 | actives 14% (n = 2,400) | inhibition, % at 10 µM;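 active = membrane potential signal drops by more than 5 SD from the mean control signal, in both duplicate plates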;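 also: plate controls were acetylcholine ECmax control wells for no effect and buffer only wells for full effect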
TRPC4/MOR mod – mouse TRPC4 off-target activity of TRPC6 modulators. shares compounds with TRPC6 inh. HEK293 TRPC4/mu-opioid, membrane potential fluorescence. percent change from control (negative = decrease, positive = increase), % at 10 µM. actives 69% (n = 2,400). AID 488927;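 active = membrane potential signal moved up or down beyond 5 SD of buffer control wells, in both duplicate plates, actives on both sides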;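 also: plate controls were assay buffer wells for no effect and DAMGO maximal-effect wells for full effect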
TRPC4 ctr inh 2 – second check of whether TRPC6 modulators also affect mouse TRPC4. actives 55% (n = 2,400). shares compounds with TRPC6 inh. inhibition, % at 10 µM. HEK293 TRPC4/mu-opioid, membrane potential dye fluorescence; stimulated with maximal-effect DAMGO;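 active = drop in membrane potential signal beyond 5 SD of the control wells in both duplicate plates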;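 also: TRPC4 counter screen for TRPC6 hits run under conditions tuned for TRPC6 not TRPC4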
TRPC6 block conf – mouse TRPC6 inhibitor confirmation; inhibition, % at 10 µM; actives 43% (n = 3,300); HEK293-TRPC6, membrane potential dye, ACh-evoked depolarization; shares compounds with TRPC6 inh;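 active = fluorescence ratio falls more than 5 SD below the full-stimulation control mean, in both duplicate runs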;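 also: integrated fluorescence ratio of peak minus minimum over baseline after agonist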
TRPC6 act confirm – mouse TRPC6 activator confirmation | AID 488961 | HEK293-TRPC6 membrane potential dye fluorescence, FDSS | actives 11% (n = 2,800) | activation, % at 10 µM | shares compounds with TRPC6 inh;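 active = ratio signal rise beyond 5 SD above unstimulated control wells' mean, seen in both duplicate runs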;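 also: plate controls were buffer EC0 wells for no effect and acetylcholine ECmax response for full effect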
* marks the source's active call; other numbers are inactive results. A selection: hits, their analogues and other compounds. The true share with any hit is near 2.9%.

Screening C(#Cc1ccccc1)C[N+]1(CC#Cc2ccccc2)CCCCC1 returned TRPC4 potent inactive, TRPC6 act inactive, TRPC6 inh -9.06*, Kir21 block -0.76, TRPC4 act inactive, TRPC4 block inactive, TRPC4 spec 2 inactive, TRPC4 spec -0.2%*, HEK293 MPD ctr 2-1 inactive, HEK293 MPD ctr-1 0.7%*, TRPC6 block conf 65.7%* and TRPC6 act confirm inactive.
Screening COc1ccc(OC)c(/C=C2\SC(=S)N(C(C(=O)O)c3ccccc3)C2=O)c1 (centres undefined) returned TRPC4 potent inactive, TRPC6 act 17.9*, TRPC6 inh inactive, Kir21 block -2.64, TRPC4 act inactive, TRPC4 block inactive, HEK293 MPD ctr-2 411.5%*, HEK293 MPD ctr 2-2 inactive, TRPC4/MOR mod 83.0%*, TRPC4 ctr inh 2 inactive, TRPC6 block conf inactive and TRPC6 act confirm 175.0%*.
O=C(CSc1nnnn1C1CCCCC1)Nc1ccc2c(c1)OCO2 was read as TRPC4 potent inactive, TRPC6 act inactive, TRPC6 inh -8.67*, Kir21 block 0.33, TRPC4 act inactive, TRPC4 block inactive, TRPC4 spec 2 inactive, TRPC4 spec inactive, HEK293 MPD ctr 2-1 inactive, HEK293 MPD ctr-1 inactive, TRPC6 block conf inactive and TRPC6 act confirm inactive.
Cc1cccn2c(=O)c3cc(C#N)c(=N)n(CCCN4CCOCC4)c3nc12 was read as TRPC4 potent inactive, TRPC6 act inactive, TRPC6 inh -8.63*, Kir21 block 0.23, TRPC4 act inactive, TRPC4 block inactive, HEK293 MPD ctr-2 -83.5%*, HEK293 MPD ctr 2-2 118.0%*, TRPC4/MOR mod -26.5%*, TRPC4 ctr inh 2 68.0%*, TRPC6 block conf 57.0%* and TRPC6 act confirm inactive.
For CCOC(=O)C1CCCN(c2c(NCCC(C)C)c(=O)c2=O)C1 (centres undefined) the results were TRPC4 potent inactive, TRPC6 act inactive, TRPC6 inh inactive, Kir21 block -0.19, TRPC4 act inactive and TRPC4 block inactive.
For COc1ccc2sc3ccccc3c(=O)c2c1 the results were TRPC4 potent inactive, TRPC6 act inactive, TRPC6 inh inactive, Kir21 block -0.66, TRPC4 act inactive and TRPC4 block inactive.
CCOC(=O)C1(CCOc2ccccc2)CCN(Cc2ccc(O)c(Cl)c2)CC1 was read as TRPC4 potent inactive, TRPC6 act inactive, TRPC6 inh inactive, Kir21 block 1.39, TRPC4 act inactive and TRPC4 block inactive.
Screening O=C(NCC(c1ccco1)N1CCCC1)c1ccc(Cl)cc1 (centres undefined) returned TRPC4 potent inactive, TRPC6 act inactive, TRPC6 inh inactive, Kir21 block -0.78, TRPC4 act inactive and TRPC4 block inactive.
CC(C)c1ccc(N2C(=O)CC(Sc3nc4ccccc4o3)C2=O)cc1 (centres undefined) was read as TRPC4 potent inactive, TRPC6 act inactive, TRPC6 inh -7.43*, Kir21 block 0.38, TRPC4 act inactive, TRPC4 block inactive, TRPC4 spec 2 inactive, TRPC4 spec inactive, HEK293 MPD ctr 2-1 inactive, HEK293 MPD ctr-1 inactive, TRPC6 block conf inactive and TRPC6 act confirm inactive.
For COc1ccc(CN2C3CCCC2CC(NC(=O)/C=C/c2ccccc2)C3)cc1 (centres undefined) the results were TRPC4 potent inactive, TRPC6 act inactive, TRPC6 inh inactive, Kir21 block -0.24, TRPC4 act inactive and TRPC4 block inactive.
COc1ccc(NS(=O)(=O)c2ccc(C)c(C(=O)N3CCCCCCC3)c2)cc1 was read as TRPC4 potent inactive, TRPC6 act inactive, TRPC6 inh inactive, Kir21 block -1.04, TRPC4 act inactive and TRPC4 block inactive.
Screening O=C(Cn1cc(SCc2ccc(Cl)cc2)c2ccccc21)N1CCOCC1 returned TRPC4 potent inactive, TRPC6 act inactive, TRPC6 inh inactive, Kir21 block -1.81, TRPC4 act inactive and TRPC4 block inactive.
For CN1Cc2sc(NC(=S)NC(=O)c3ccccc3)c(C#N)c2CC1(C)C the results were TRPC4 potent inactive, TRPC6 act 20.9*, TRPC6 inh -5.2*, Kir21 block 1.34, TRPC4 act inactive, TRPC4 block inactive, HEK293 MPD ctr-2 168.5%*, HEK293 MPD ctr 2-2 inactive, TRPC4/MOR mod 23.5%*, TRPC4 ctr inh 2 inactive, TRPC6 block conf inactive and TRPC6 act confirm 40.0%*.
For CCOC(=O)N1CCC(N2CCN(CCC(C)C)C(CCO)C2)CC1 (centres undefined) the results were TRPC4 potent inactive, TRPC6 act inactive, TRPC6 inh -7.57*, Kir21 block 1.47, TRPC4 act inactive, TRPC4 block inactive, TRPC4 spec 2 inactive, TRPC4 spec 9.0%*, HEK293 MPD ctr 2-1 -4.0%*, HEK293 MPD ctr-1 1.5%* and TRPC6 block conf 64.4%*.
